The text below walks through data of ChEMBL document CHEMBL4359826, “Preparation of bivalent agonists for targeting the mu opioid and cannabinoid receptors” (Eur J Med Chem, 2019).

The species named for assay [1] is Rattus norvegicus. The following applies: Wistar, Brain, Membranes, at 10 µM.
The target of assay [2] is Kappa-type opioid receptor (Cavia porcellus, UniProt P41144). The class given is cell membranes, Brain, Membranes.
Assay [3] has as its target Delta-type opioid receptor (Rattus norvegicus, UniProt P33533). Briefly: Displacement of [3H]Ile5,6-deltorphin-2 from DOR in Wistar rat brain membranes after 60 mins by liquid scintillation analysis. The assay is classed as cell membranes. In general terms: Loss of bound radioactivity is the signal in a displacement assay; it reports binding, not function.
In a further assay the target is Mu-type opioid receptor (Rattus norvegicus, UniProt P33535). Briefly: Displacement of [3H]DAMGO from MOR in Wistar rat brain membranes after 60 mins by liquid scintillation analysis. The class given is cell membranes.
Assay [4] is described as follows: Agonist activity at MOR/CB1R/CB2R receptor in Wistar rat brain membranes after 60 mins by [35S]-GTPgammaS binding assay. The class given is cell membranes.
For assay [5], the target named is T1, Cannabinoid receptor (Rattus norvegicus, UniProt Q9QZN9+P20272). The class given is cell membranes, Wistar, Brain, Membranes.
Assay [6] is filed under the species Rattus norvegicus. Briefly: Antagonist activity at MOR/CB1R/CB2R in Wistar rat brain membranes at 10 uM in presence of (S)-N-((2R,8S)-18-(3-(1-naphthoyl)-1H-indol-1-yl)-8-benzyl-3,6,9,12-tetraoxo-4,7,10,13-tetraazaoctadecan-2-yl)-2-amino-3-(4-hydroxyphenyl)propanamide after 60 mins by liquid scintillation analysis relative to control. The assay is classed as cell membranes. The method in brief: (§1)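 Rat brain membranes (30 µg protein/tube) incubated 60 min at 30 °C with 0.05 nM [35S]GTPγS and ligand at 10^-10–10^-5 M. Buffer: 50 mM Tris-HCl pH 7.4 with 30 µM GDP, 100 mM NaCl, 3 mM MgCl2, 1 mM EGTA. […] Nonspecific binding taken with 10 µM GTPγS; basal set as 100%. Filtration and scintillation counting; n≥3.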

Assay [7] deals with T1, Cannabinoid receptor. Briefly: Displacement of [3H]JWH-018 from CB1R/CB2R in Wistar rat brain membranes after 60 mins by liquid scintillation analysis. The assay is classed as cell membranes.
Assay [8] deals with Mu-type opioid receptor (Rattus norvegicus) (UniProt P33535). Briefly: Antagonist activity at MOR in Wistar rat brain membranes at 10 uM in presence of Tyr-D-Ala-Gly-Phe-NH2 after 60 mins by [35S]-GTPgammaS binding assay relative to control. The assay is classed as functional, cell membranes. The method in brief: (§2)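 Rat brain membranes (30 µg protein/tube) incubated 60 min at 30 °C with 0.05 nM [35S]GTPγS and ligand at 10^-10–10^-5 M. Buffer: 50 mM Tris-HCl pH 7.4 with 30 µM GDP, 100 mM NaCl, 3 mM MgCl2, 1 mM EGTA. Nonspecific binding taken with 10 µM GTPγS; basal set as 100%. Filtration and scintillation counting; n≥3.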
For orientation: GTPγS resists hydrolysis and so accumulates on activated G proteins.

Assay [9] shares this target. Briefly: Antagonist activity at MOR in Wistar rat brain membranes at 10 uM in presence of oxycodone after 60 mins by [35S]-GTPgammaS binding assay relative to control. The assay is classed as functional, cell membranes. An outline of the steps:
as §2

Assay [10] is filed under the species Rattus norvegicus. Briefly: Antagonist activity at MOR/CB1R/CB2R in Wistar rat brain membranes at 10 uM in presence of N-[6-[[2-[[(4R,4aS,7aR,12bS)-4a-hydroxy-9-methoxy-3-methyl-2,4,5,6,7a,13-hexahydro-1H-4,12-methanobenzofuro[3,2-e]isoquinoline-7-ylidene]amino]oxyacetyl]amino]hexyl]-6-[3-(naphthalene-1-carbonyl)indol-1-yl]hexanamide after 60 mins by [35S]-GTPgammaS binding assay relative to control. The class given is cell membranes. An outline of the steps:
as §1

In assay [11] the target is T2, Cannabinoid receptor (Rattus norvegicus) (UniProt Q9QZN9+P20272). Briefly: Antagonist activity at CB1R/CB2R in Wistar rat brain membranes at 10 uM in presence of JWH-018 after 60 mins by [35S]-GTPgammaS binding assay relative to control. The assay is classed as functional, cell membranes. The method in brief:
as §1

Assay [12] deals with T2, Cannabinoid receptor (Rattus norvegicus). Briefly: Displacement of [3H]JWH-018 from CB1R/CB2R in Wistar rat brain membranes at 10 uM after 60 mins by liquid scintillation analysis. The class given is cell membranes. An outline of the steps:
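Whole rat brain membranes (cerebellum removed; 0.3–0.5 mg/mL protein) in 50 mM Tris-HCl pH 7.4 with 2.5 mM EGTA, 5 mM MgCl2 and 0.5 mg/mL fatty-acid-free BSA, 30 °C. Kinetics used 0.6 nM [3H]JWH-018: association over 0–90 min, dissociation started with 10 µM JWH-018 after 60 min. Saturation over 0.5–35 nM. Competitors at 10^-11–10^-5 M, 60 min. Nonspecific binding with 10 µM JWH-018. Filtration onto PEI-soaked GF/B filters; n≥3.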

pEC50, pKi: −log10 of the molar value. The source made the active and inactive calls. The calls are words filed in the database; no cut-off is given here. Bounds are passed on as bounds.

Kappa-type opioid receptor, sequence (P41144 whole entry): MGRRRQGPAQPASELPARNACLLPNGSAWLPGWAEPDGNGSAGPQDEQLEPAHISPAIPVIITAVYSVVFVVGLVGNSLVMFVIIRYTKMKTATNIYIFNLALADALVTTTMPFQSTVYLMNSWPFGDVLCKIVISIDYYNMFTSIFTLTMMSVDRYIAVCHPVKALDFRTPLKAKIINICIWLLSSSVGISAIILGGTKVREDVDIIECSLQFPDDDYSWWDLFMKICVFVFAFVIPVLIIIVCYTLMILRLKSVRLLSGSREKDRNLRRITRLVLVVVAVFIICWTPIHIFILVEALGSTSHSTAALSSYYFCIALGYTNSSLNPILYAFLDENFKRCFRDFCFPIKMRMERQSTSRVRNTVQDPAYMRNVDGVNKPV
Mu-type opioid receptor (Rattus norvegicus), sequence (P33535 whole entry): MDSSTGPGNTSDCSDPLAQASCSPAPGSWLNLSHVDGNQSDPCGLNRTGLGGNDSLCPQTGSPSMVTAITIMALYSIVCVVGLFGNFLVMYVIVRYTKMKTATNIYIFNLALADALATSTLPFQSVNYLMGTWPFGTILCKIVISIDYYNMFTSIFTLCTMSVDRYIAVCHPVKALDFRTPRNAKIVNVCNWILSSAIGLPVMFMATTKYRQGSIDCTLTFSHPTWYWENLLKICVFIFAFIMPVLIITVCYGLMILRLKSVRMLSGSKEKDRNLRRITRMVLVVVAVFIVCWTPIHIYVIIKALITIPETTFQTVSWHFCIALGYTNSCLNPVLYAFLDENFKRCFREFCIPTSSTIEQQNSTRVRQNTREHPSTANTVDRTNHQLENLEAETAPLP
Mu-type opioid receptor, sequence (P33535 whole entry): as above
Delta-type opioid receptor, sequence (P33533 whole entry): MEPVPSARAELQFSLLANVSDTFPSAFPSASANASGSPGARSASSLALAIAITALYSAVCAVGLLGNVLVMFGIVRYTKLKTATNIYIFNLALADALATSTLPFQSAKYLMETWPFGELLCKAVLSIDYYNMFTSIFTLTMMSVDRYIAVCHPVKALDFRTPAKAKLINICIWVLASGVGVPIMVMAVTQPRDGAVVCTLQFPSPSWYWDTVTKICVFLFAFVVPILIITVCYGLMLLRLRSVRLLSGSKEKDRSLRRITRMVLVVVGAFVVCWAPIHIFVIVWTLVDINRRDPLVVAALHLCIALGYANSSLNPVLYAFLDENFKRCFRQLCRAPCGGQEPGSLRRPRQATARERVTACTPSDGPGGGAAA
T2 sequence (P20272 whole entry, looked up): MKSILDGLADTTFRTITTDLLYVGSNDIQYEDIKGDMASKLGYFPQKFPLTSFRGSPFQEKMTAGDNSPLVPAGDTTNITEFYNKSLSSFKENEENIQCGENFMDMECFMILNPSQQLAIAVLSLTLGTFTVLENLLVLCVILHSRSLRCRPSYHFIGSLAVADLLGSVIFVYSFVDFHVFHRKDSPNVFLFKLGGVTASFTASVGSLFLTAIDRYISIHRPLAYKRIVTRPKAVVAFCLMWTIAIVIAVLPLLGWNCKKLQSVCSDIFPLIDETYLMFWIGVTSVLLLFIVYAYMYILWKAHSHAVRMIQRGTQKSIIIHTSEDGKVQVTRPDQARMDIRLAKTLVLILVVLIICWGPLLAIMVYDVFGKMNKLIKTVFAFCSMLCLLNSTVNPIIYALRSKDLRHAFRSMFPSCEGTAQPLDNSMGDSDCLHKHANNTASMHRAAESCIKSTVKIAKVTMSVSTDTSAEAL
T2 sequence (Q9QZN9 whole entry, looked up): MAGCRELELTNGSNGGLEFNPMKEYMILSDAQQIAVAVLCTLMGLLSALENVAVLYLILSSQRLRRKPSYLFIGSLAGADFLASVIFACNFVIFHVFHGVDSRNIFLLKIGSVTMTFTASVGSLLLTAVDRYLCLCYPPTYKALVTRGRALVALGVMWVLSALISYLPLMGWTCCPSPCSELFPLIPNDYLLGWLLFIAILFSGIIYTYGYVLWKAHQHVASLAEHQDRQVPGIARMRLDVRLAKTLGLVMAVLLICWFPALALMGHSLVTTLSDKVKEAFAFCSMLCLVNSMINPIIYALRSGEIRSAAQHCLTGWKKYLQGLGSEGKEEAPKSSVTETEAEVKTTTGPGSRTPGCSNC

As for `COc1ccc2c3c1O[C@H]1/C(=N\OCC(=O)NCCCCCCN)CC[C@@]4(O)[C@@H](C2)N(C)CC[C@]314`, the Emax (commonly the greatest response seen or fitted, relative to the assay's reference) in the assay listed under Rattus norvegicus [1] was determined as 111%. The pKi (as a rule, the negative decadic logarithm of the Ki, by convention in mol/L) in assay [2] was 6.42; in assay [3], 6.18; on Mu-type opioid receptor it was 7.39. Moreover, in assay [4], the pEC50 (usually the EC50 on a negative log10 scale, so that one unit is a factor of ten) is 6.52.

In the case of `COc1ccc2c3c1O[C@H]1/C(=N\OCC(=O)NCCCOCCOCCOCCCNC(=O)CCCCCn4cc(C(=O)c5cccc6ccccc56)c5ccccc54)CC[C@@]4(O)[C@@H](C2)N(C)CC[C@]314`, the Emax in the assay listed under Rattus norvegicus [1] was 99%; in the assay listed under Rattus norvegicus [6] it was 99%; in assay [8], 97%; in assay [9] it was 100%; in the assay listed under Rattus norvegicus [10], 101%; in assay [11] it was 110%. Besides, the pKi in assay [2] is 6.73; in assay [3] it was 6.41; on Mu-type opioid receptor it was 7.70. Also, the Ki – broadly, a measure of affinity in units of concentration, obtained from inhibition or displacement – on Cannabinoid receptor [5] is reported as 78 nM; on Cannabinoid receptor [7], 183 nM.

As for `Cc1c(C(=O)NN2CCCCC2)nn(-c2ccc(Cl)cc2Cl)c1-c1ccc(Cl)cc1`, in assay [11], the Emax was found to be 100%.

Molecule `COc1ccc2c3c1O[C@H]1/C(=N\OCC(=O)O)CC[C@@]4(O)[C@@H](C2)N(C)CC[C@]314` showed an Emax in the assay filed under Rattus norvegicus [1] of 109%. Besides, the pKi was < 5.00 in assay [2], 6.96 in [3] and 7.62 on Mu-type opioid receptor. For the same molecule, the pEC50 in assay [4] was 6.65.

On to `C[C@@H](NC(=O)[C@@H](N)Cc1ccc(O)cc1)C(=O)NCC(=O)N[C@@H](Cc1ccccc1)C(=O)NCCC(=O)NCCCCCn1cc(C(=O)c2cccc3ccccc23)c2ccccc21`, for which the Emax in the assay filed under Rattus norvegicus [1] is 114%. Besides, the pKi in assay [2] was 6.82; in assay [3], 6.72; on Mu-type opioid receptor, 7.32. Besides, the Ki at Cannabinoid receptor [5] is 1216 nM; at Cannabinoid receptor [7], 919 nM. This molecule also showed a pEC50 in assay [4] of 7.74.

As for `NC(=O)[C@H](Cc1ccccc1)NC(=O)[C@H](Cc1ccccc1)NC(=O)[C@@H]1CCCN1C(=O)[C@@H](N)Cc1ccc(O)cc1`, the outcome in assay [12] was inactive.

Turning to `NC(=O)[C@H](Cc1ccccc1)NC(=O)[C@H](Cc1c[nH]c2ccccc12)NC(=O)[C@@H]1CCCN1C(=O)[C@@H](N)Cc1ccc(O)cc1`, in assay [12], the outcome was inactive.

In the assay filed under Rattus norvegicus [1], `C[C@@H](NC(=O)[C@@H](N)Cc1ccc(O)cc1)C(=O)NCC(=O)N[C@@H](Cc1ccccc1)C(=O)NCCCCCn1cc(C(=O)c2cccc3ccccc23)c2ccccc21` displayed an Emax of 110%. In addition, the pKi was 6.64 in assay [2], 6.67 in [3] and 7.30 on Mu-type opioid receptor. In addition, the Ki at Cannabinoid receptor [5] is 823 nM; at Cannabinoid receptor [7], 1013 nM. The pEC50 in assay [4] was 5.74.

On to `C=CCN1CC[C@]23c4c5ccc(O)c4O[C@H]2C(=O)CC[C@@]3(O)[C@H]1C5`, for which the result in assay [12] was inactive.

Regarding `CCCCCn1cc(C(=O)c2cccc3ccccc23)c2cc(Br)ccc21`, on Cannabinoid receptor [7], the Ki is 59 nM. This lies in the double-digit nanomolar range.

Consider `COc1ccc2c3c1O[C@H]1/C(=N\OCC(=O)NCCCOCCOCCOCCCN)CC[C@@]4(O)[C@@H](C2)N(C)CC[C@]314`, for which the Emax in the assay filed under Rattus norvegicus [1] amounted to 112%. The results for the pKi (in assay [2]; in [3]; on Mu-type opioid receptor) were 6.30, 6.12 and 7.13, respectively. In assay [4], the negative-log EC50 (pEC50) is 6.70.

Molecule `O=C(O)CCCCCn1cc(C(=O)c2cccc3ccccc23)c2ccccc21` showed an Emax in the assay listed under Rattus norvegicus [1] of 81%. Besides, the Ki on Cannabinoid receptor [5] is reported as 205 nM; on Cannabinoid receptor [7], 247 nM. The molecule further showed a pEC50 in assay [4] of 5.37.

For `COc1ccc2c3c1O[C@H]1/C(=N\OCC(=O)NCCNC(=O)CCCCCn4cc(C(=O)c5cccc6ccccc56)c5ccccc54)CC[C@@]4(O)[C@@H](C2)N(C)CC[C@]314`, the Emax is 100% in the assay listed under Rattus norvegicus [1]; 103% in the assay filed under Rattus norvegicus [6]; 102% in assay [8]; 101% in [9]; 102% in the assay filed under Rattus norvegicus [10]; 107% in assay [11]. Besides, the pKi was 6.47 in assay [2], 6.21 in [3] and 7.48 on Mu-type opioid receptor. For the same molecule, the Ki on Cannabinoid receptor [5] is given as 9.3 nM; at Cannabinoid receptor [7], 255 nM.

For the molecule `CN1CC[C@]23c4c5ccc(O)c4O[C@H]2[C@@H](O)C=C[C@H]3[C@H]1C5`, the result in [12] was inactive.

In the assay filed under Rattus norvegicus [1], `COc1ccc2c3c1O[C@H]1/C(=N\OCC(=O)NCCN)CC[C@@]4(O)[C@@H](C2)N(C)CC[C@]314` registered an Emax of 113%. Further, the pKi in assay [2] is 6.33; in assay [3] it was 6.27; on Mu-type opioid receptor, 7.77. This molecule also gave a pEC50 in assay [4] of 6.35.

`CC(=O)NCCCCCn1cc(C(=O)c2cccc3ccccc23)c2ccccc21` gave an Emax in the assay listed under Rattus norvegicus [1] of 83%. The Ki on Cannabinoid receptor [5] is recorded as 149 nM; at Cannabinoid receptor [7] it was 145 nM. For the same molecule, the pEC50 in assay [4] was 5.67.

Regarding `CC(C)C[C@H](NC(=O)[C@H](Cc1ccccc1)NC(=O)[C@H](CCCCN)NC(=O)[C@H](Cc1ccccc1)NC(=O)[C@H](CC(N)=O)NC(=O)[C@@H](NC(=O)[C@@H]1CCCN1)C(C)C)C(=O)N[C@@H](CO)C(=O)N[C@@H](Cc1cnc[nH]1)C(=O)O` [HEMOPRESSIN], at Cannabinoid receptor [7], the Ki stood at 2793 nM. This lies in the single-digit micromolar range.

Consider H-RVDPVNFKLLSH-OH, for which the Ki on Cannabinoid receptor [7] is given as > 10000 nM.

`C[C@@H](NC(=O)[C@@H](N)Cc1ccc(O)cc1)C(=O)NCC(=O)N[C@@H](Cc1ccccc1)C(=O)NCCCC(=O)NCCCCCn1cc(C(=O)c2cccc3ccccc23)c2ccccc21`: the Emax in the assay listed under Rattus norvegicus [1] was 125%. In addition, the pKi was 7.30 in assay [2], 7.04 in assay [3] and 7.70 on Mu-type opioid receptor. The figures for the Ki at Cannabinoid receptor [5] and at Cannabinoid receptor [7] were 1042 nM and 928 nM, respectively. In assay [4], the pEC50 is 7.22.

Turning to H-PVNFKFL-OH, the Ki at Cannabinoid receptor [7] is on record as > 10000 nM.

As to `NCCCCCn1cc(C(=O)c2cccc3ccccc23)c2ccccc21`, the Emax in the assay listed under Rattus norvegicus [1] is 102%. Also, the values for the Ki at Cannabinoid receptor [5] and at Cannabinoid receptor [7] were 269 nM and 190 nM, respectively.
